Results pooled from the literature.
Each line is one published result; the experiments were not run side by side.
Target: Serine/threonine-protein kinase NLK (NLK, Homo sapiens, UniProt Q9UBE8)
Residues used in one study (Q9UBE8 1-527): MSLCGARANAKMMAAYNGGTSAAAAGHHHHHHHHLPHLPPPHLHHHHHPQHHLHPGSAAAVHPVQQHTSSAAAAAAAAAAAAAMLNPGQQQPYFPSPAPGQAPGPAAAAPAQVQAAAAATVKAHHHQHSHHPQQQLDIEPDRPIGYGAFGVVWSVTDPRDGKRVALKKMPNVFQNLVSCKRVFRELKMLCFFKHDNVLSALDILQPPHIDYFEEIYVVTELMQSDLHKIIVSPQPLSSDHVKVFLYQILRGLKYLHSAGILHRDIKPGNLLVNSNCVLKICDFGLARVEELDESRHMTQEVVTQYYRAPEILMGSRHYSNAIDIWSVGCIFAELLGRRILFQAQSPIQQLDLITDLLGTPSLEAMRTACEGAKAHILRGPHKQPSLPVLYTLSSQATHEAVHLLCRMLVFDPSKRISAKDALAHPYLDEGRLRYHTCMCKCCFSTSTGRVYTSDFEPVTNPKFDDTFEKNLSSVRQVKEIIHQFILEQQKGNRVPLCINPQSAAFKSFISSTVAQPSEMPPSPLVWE

For `O=C(Nc1ccc(Oc2ccc(F)cc2)cc1)N1CCc2ncccc2[C@H]1c1ccc(F)cc1`, the remaining binding was 87% (cell-free assay; competition with immobilised ligand; 1 µM).
The remaining binding of `N[C@@H]1CCN(c2nccc(-c3cnn4ncccc34)n2)C1` is reported as 100% (binding; 1 µM).
The remaining binding of `O=C(O)[C@@H]1[C@@H](Cn2nnc3ccccc3c2=O)CC[C@H]1C(=O)c1ccc(OCCC2CCOCC2)cc1` is reported as 86% (cell-free assay; competition with immobilised ligand; 1 µM).
`COc1cnc(Nc2cccc(S(N)(=O)=O)c2)nc1N1CCN(c2ccccc2)C(=O)C1` has a remaining binding of 100% (binding; competition with immobilised ligand; 1 µM).
For `CN(C)c1ncnc(-c2ccc3nc(Nc4cc(CN5CCN(C(=O)CC(F)(F)F)CC5)ccn4)[nH]c3c2)c1Cl`, the remaining binding was 88% (cell-free assay; competition with immobilised ligand; 1 µM).
`CN(CCCC(F)(F)F)c1nccc(-c2cnn3ncccc23)n1` has a remaining binding of 66% (binding; 1 µM).
`COc1ncc2cc3ccccc3nc2c1C#N` has a remaining binding of 100% (binding; competition with immobilised ligand; 5 µM).
`CS(=O)(=O)NCC[C@H](NC(=O)c1cncc2c1cnn2-c1ccc(F)cc1)c1ccnc(S(C)(=O)=O)c1` has a remaining binding of 100% (cell-free assay; competition with immobilised ligand; 1 µM).
The remaining binding of `c1cncc(-c2cccc(Nc3nccc(NC4CCCCC4)n3)c2)c1` is reported as 67% (binding; competition with immobilised ligand; 10 µM).
The remaining binding of `CN(C)c1nccc(-c2cnc3ncccn23)n1` is reported as 74% (binding; 1 µM).
`O=C(NCCCN1CCOCC1)c1ccc(Nc2nccc(-c3cc4ccccc4s3)n2)cc1` has a remaining binding of 94% (binding; competition with immobilised ligand; 1 µM).
The remaining binding of `COc1ccc2c(c1)O[C@@H](c1ccc(OC)c(OC)c1)C[C@H]2NC(=O)C1(c2ccc3c(c2)OC(F)(F)O3)CC1` is reported as 100% (cell-free assay; competition with immobilised ligand; 1 µM).
For `C[C@H]1CCN(c2nccc(-c3cnn4ncccc34)n2)C1`, the remaining binding was 100% (binding; 1 µM).
The remaining binding of `O=C(Nc1c[nH]nc1C(=O)NC1CCNCC1)c1cc(F)cc(F)c1` is reported as 90% (binding; competition with immobilised ligand; 1 µM).
`CNC(=O)[C@@H]1CC[C@@H](n2c(-c3ccc4cnccc4c3)nc3ccc(C(=O)NCc4cccc(C(N)=O)c4)cc32)C1` has a remaining binding of 100% (binding; competition with immobilised ligand; 1 µM).
For `COc1ccnn2ncc(-c3ccnc(N(C)C)n3)c12`, the remaining binding was 87% (binding; 1 µM).
`O=C(NCc1ncc(C(F)(F)F)cc1Cl)c1ccc2c(c1)C1(CCS(=O)(=O)CC1)[C@@H](C1CC1)N2S(=O)(=O)c1ccc(F)cc1` gave a remaining binding of 89% (cell-free assay; competition with immobilised ligand; 1 µM).
`CN(C)c1nccc(-c2cnn3ncccc23)n1` gave a remaining binding of 100% (binding; 1 µM).
The remaining binding of `O=C(c1ccc(Nc2ncc(Cl)c(-c3cc4ccccc4s3)n2)cc1)N1CCC(N2CCCC2)CC1` is reported as 72% (binding; competition with immobilised ligand; 1 µM).
`C[C@@H]1CN(c2cc(-c3nn(C)c4ccc(OC5(C)CC5)cc34)ncn2)C[C@H](C)O1` has a remaining binding of 96% (cell-free assay; competition with immobilised ligand; 1 µM).
With `CN(C)c1ncc(F)c(-c2cnn3ncccc23)n1` the remaining binding was 74% (binding; 1 µM).
For `O=C(c1ccc(Nc2nccc(-c3cc4ccccc4s3)n2)cc1)N1CCC(N2CCCC2)CC1`, the remaining binding was 93% (binding; competition with immobilised ligand; 1 µM).
